Data reported in article PMC9720105 (Redox Biology, 2022).

Tests used:
[1] = target: recombinant KEAP1-Kelch domain (Homo sapiens, UniProt Q14145); assay: biochemical; format: binding; settings: for reduction in KEAP1 binding affinity compared to inhibitor 2: HTRF biochemical assay
[2] = tested on: NRF2 downstream targets, NQO1 and HO-1; assay: NQO1 and HO-1 protein levels in HEK293T and HCA7 cell lines; format: cell-based; settings: 48 h
How it was run: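 HEK293T, HCA7 and A549 cells were grown in DMEM with 10% FBS and pen/strep; BEAS-2B in LHC-9 with pen/strep; all at 37 °C, 10% CO₂. Cells were exposed to test compound for 48 h, lysed, run on 4–12% SDS-PAGE and transferred to nitrocellulose. Blocking was 5% skim milk for 1 h at RT. Probes were anti-KEAP1, CRBN, NQO1 or HO-1, with HRP anti-β-actin loading control and HRP secondaries. Blots represent 3 independent experiments.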

KEAP1 in HEK293T cells = KEAP1 in HEK293T cells (Homo sapiens, UniProt Q14145); assay: KEAP1 degradation in HEK293T cells; format: cell-based; settings: HEK293T cells; for KEAP1 degradation efficiency: three lower concentrations, 5 and 24 h
Chain of KEAP1 in HEK293T cells (Q14145 whole entry): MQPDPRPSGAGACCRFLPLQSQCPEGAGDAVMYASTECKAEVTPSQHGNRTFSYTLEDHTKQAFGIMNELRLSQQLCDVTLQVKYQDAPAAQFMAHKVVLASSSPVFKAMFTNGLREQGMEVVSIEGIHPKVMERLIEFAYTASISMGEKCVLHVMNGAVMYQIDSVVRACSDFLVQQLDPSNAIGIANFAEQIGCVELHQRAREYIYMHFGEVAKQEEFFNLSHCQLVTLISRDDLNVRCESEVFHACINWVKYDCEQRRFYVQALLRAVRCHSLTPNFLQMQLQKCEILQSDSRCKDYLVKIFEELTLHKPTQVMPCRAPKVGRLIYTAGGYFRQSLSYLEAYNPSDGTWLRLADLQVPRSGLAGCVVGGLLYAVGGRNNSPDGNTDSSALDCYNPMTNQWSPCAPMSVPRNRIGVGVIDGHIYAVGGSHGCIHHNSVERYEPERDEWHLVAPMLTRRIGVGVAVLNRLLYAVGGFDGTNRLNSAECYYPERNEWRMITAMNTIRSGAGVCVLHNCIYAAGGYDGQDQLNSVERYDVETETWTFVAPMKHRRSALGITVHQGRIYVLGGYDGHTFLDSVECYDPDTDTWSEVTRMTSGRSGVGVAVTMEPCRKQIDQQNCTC

Chain of recombinant KEAP1-Kelch domain (Q14145 312-624): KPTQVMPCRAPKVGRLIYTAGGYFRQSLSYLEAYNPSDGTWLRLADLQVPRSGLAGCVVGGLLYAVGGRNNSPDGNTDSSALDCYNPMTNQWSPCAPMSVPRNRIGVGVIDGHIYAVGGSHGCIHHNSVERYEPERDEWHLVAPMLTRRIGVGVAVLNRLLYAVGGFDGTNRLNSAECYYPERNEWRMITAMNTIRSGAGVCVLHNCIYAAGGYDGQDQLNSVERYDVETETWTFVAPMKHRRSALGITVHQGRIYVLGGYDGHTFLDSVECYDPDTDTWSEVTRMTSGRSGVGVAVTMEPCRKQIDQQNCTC

## Cc1ccc(C(CC(=O)O)c2cc(OCCOCCOCCNC(=O)COc3cccc4c3C(=O)N(C3CCC(=O)NC3=O)C4=O)c3c(c2)nnn3C)cc1CN1C[C@@H](C)Oc2ccccc2S1(=O)=O (stereo partly drawn) [Compound 12, 3-(7-(2-(2-(2-(2-((2-(2,6-Dioxopiperidin-3-yl)-1,3-dioxoisoindolin-4-yl)oxy)acetamido)ethoxy)ethoxy)ethoxy)-1-methyl-1H-benzo[d][1,2,3]triazol-5-yl)-3-(4-methyl-3-(((R)-4-methyl-1,1-dioxido-3,4-dihydro-2H-benzo[b][1,4,5]oxathiazepin-2-yl)methyl)phenyl)propanoic acid]
[1]
  IC50: 563 nM
  reduction in KEAP1 binding affinity compared to inhibitor 2: greater than 3 fold

## Cc1ccc(C(CC(=O)O)c2cc(OCCNc3cccc4c3C(=O)N(C3CCC(=O)NC3=O)C4=O)c3c(c2)nnn3C)cc1CN1C[C@@H](C)Oc2ccccc2S1(=O)=O (stereo partly drawn) [Compound 3, 3-(7-(2-((2-(2,6-Dioxopiperidin-3-yl)-1,3-dioxoisoindolin-4-yl)amino)ethoxy)-1-methyl-1H-benzo[d][1,2,3]triazol-5-yl)-3-(4-methyl-3-(((R)-4-methyl-1,1-dioxido-3,4-dihydro-2H-benzo[b][1,4,5]oxathiazepin-2-yl)methyl)phenyl)propanoic acid]
[1]
  IC50: 150 nM

## Cc1ccc(C(CC(=O)O)c2cc(OCCOCCOCCNc3cccc4c3C(=O)N(C3CCC(=O)NC3=O)C4=O)c3c(c2)nnn3C)cc1CN1C[C@@H](C)Oc2ccccc2S1(=O)=O (stereo partly drawn) [Compound 11, 3-(7-(2-(2-(2-((2-(2,6-Dioxopiperidin-3-yl)-1,3-dioxoisoindolin-4-yl)amino)ethoxy)ethoxy)ethoxy)-1-methyl-1H-benzo[d][1,2,3]triazol-5-yl)-3-(4-methyl-3-(((R)-4-methyl-1,1-dioxido-3,4-dihydro-2H-benzo[b][1,4,5]oxathiazepin-2-yl)methyl)phenyl)propanoic acid]
[1]
  IC50: 120 nM

## C[S+]([O-])CCCCN=C=S (stereo not shown) [sulforaphane, reference compound]
[2]
  HO-1 protein expression: but not HO-1
  NQO1 protein expression: upregulated

## Cc1ccc(C(CC(=O)O)c2cc(OCCCCCCCNc3cccc4c3C(=O)N(C3CCC(=O)N(C)C3=O)C4=O)c3c(c2)nnn3C)cc1CN1C[C@@H](C)Oc2ccccc2S1(=O)=O (stereo partly drawn) [Compound 15, 3-(4-Methyl-3-(((R)-4-methyl-1,1-dioxido-3,4-dihydro-2H-benzo[b][1,4,5]oxathiazepin-2-yl)methyl)phenyl)-3-(1-methyl-7-((7-((2-(1-methyl-2,6-dioxopiperidin-3-yl)-1,3-dioxoisoindolin-4-yl)amino)heptyl)oxy)-1H-benzo[d][1,2,3]triazol-5-yl)propanoic acid]
[2]
  HO-1 protein expression: but not HO-1
  NQO1 protein expression: upregulated

## Cc1ccc(C(CC(=O)O)c2cc(OCCCNC(=O)COc3cccc4c3C(=O)N(C3CCC(=O)NC3=O)C4=O)c3c(c2)nnn3C)cc1CN1C[C@@H](C)Oc2ccccc2S1(=O)=O (stereo partly drawn) [Compound 7, 3-(7-(3-(2-((2-(2,6-Dioxopiperidin-3-yl)-1,3-dioxoisoindolin-4-yl)oxy)acetamido)propoxy)-1-methyl-1H-benzo[d][1,2,3]triazol-5-yl)-3-(4-methyl-3-(((R)-4-methyl-1,1-dioxido-3,4-dihydro-2H-benzo[b][1,4,5]oxathiazepin-2-yl)methyl)phenyl)propanoic acid]
[1]
  IC50: 143 nM

## Cc1ccc(C(CC(=O)O)c2cc(OCCCCCNC(=O)COc3cccc4c3C(=O)N(C3CCC(=O)NC3=O)C4=O)c3c(c2)nnn3C)cc1CN1C[C@@H](C)Oc2ccccc2S1(=O)=O (stereo partly drawn) [Compound 9, 3-(7-((5-(2-((2-(2,6-Dioxopiperidin-3-yl)-1,3-dioxoisoindolin-4-yl)oxy)acetamido)pentyl)oxy)-1-methyl-1H-benzo[d][1,2,3]triazol-5-yl)-3-(4-methyl-3-(((R)-4-methyl-1,1-dioxido-3,4-dihydro-2H-benzo[b][1,4,5]oxathiazepin-2-yl)methyl)phenyl)propanoic acid]
[1]
  IC50: 86 nM

## Cc1ccc(C(CC(=O)O)c2cc(OCCCCCCNC(=O)COc3cccc4c3C(=O)N(C3CCC(=O)NC3=O)C4=O)c3c(c2)nnn3C)cc1CN1C[C@@H](C)Oc2ccccc2S1(=O)=O (stereo partly drawn) [Compound 10, 3-(7-((6-(2-((2-(2,6-Dioxopiperidin-3-yl)-1,3-dioxoisoindolin-4-yl)oxy)acetamido)hexyl)oxy)-1-methyl-1H-benzo[d][1,2,3]triazol-5-yl)-3-(4-methyl-3-(((R)-4-methyl-1,1-dioxido-3,4-dihydro-2H-benzo[b][1,4,5]oxathiazepin-2-yl)methyl)phenyl)propanoic acid]
KEAP1 in HEK293T cells
  KEAP1 degradation efficiency: most efficient at degrading KEAP1
[1]
  IC50: 127 nM

## Cc1ccc(C(CC(=O)O)c2cc(OCCCCNC(=O)COc3cccc4c3C(=O)N(C3CCC(=O)NC3=O)C4=O)c3c(c2)nnn3C)cc1CN1C[C@@H](C)Oc2ccccc2S1(=O)=O (stereo partly drawn) [Compound 8, 3-(7-(4-(2-((2-(2,6-Dioxopiperidin-3-yl)-1,3-dioxoisoindolin-4-yl)oxy)acetamido)butoxy)-1-methyl-1H-benzo[d][1,2,3]triazol-5-yl)-3-(4-methyl-3-(((R)-4-methyl-1,1-dioxido-3,4-dihydro-2H-benzo[b][1,4,5]oxathiazepin-2-yl)methyl)phenyl)propanoic acid]
KEAP1 in HEK293T cells; 48 h and 72 h, comparison of 8 and 14
  KEAP1 degradation at longer time points: less effective at longer time points of 48 h and 72 h
KEAP1 in HEK293T cells
  KEAP1 degradation efficiency: most efficient at degrading KEAP1
[1]
  IC50: 66 nM

## Cc1ccc(C(CC(=O)O)c2cc(OC(=O)CCCOc3cccc4c3C(=O)N(C3CCC(=O)NC3=O)C4=O)c3c(c2)nnn3C)cc1CN1C[C@@H](C)Oc2ccccc2S1(=O)=O (stereo partly drawn) [Compound 5, 3-(7-((4-((2-(2,6-Dioxopiperidin-3-yl)-1,3-dioxoisoindolin-4-yl)oxy)butanoyl)oxy)-1-methyl-1H-benzo[d][1,2,3]triazol-5-yl)-3-(4-methyl-3-(((R)-4-methyl-1,1-dioxido-3,4-dihydro-2H-benzo[b][1,4,5]oxathiazepin-2-yl)methyl)phenyl)propanoic acid]
[1]
  reduction in KEAP1 binding affinity compared to inhibitor 2: greater than 3 fold

## Cc1ccc(C(CC(=O)O)c2cc(OCCNC(=O)COc3cccc4c3C(=O)N(C3CCC(=O)NC3=O)C4=O)c3c(c2)nnn3C)cc1CN1C[C@@H](C)Oc2ccccc2S1(=O)=O (stereo partly drawn) [Compound 6, 3-(7-(2-(2-((2-(2,6-Dioxopiperidin-3-yl)-1,3-dioxoisoindolin-4-yl)oxy)acetamido)ethoxy)-1-methyl-1H-benzo[d][1,2,3]triazol-5-yl)-3-(4-methyl-3-(((R)-4-methyl-1,1-dioxido-3,4-dihydro-2H-benzo[b][1,4,5]oxathiazepin-2-yl)methyl)phenyl)propanoic acid]
[1]
  IC50: 147 nM

## Cc1ccc(C(CC(=O)O)c2cc(OCCCNc3cccc4c3C(=O)N(C3CCC(=O)NC3=O)C4=O)c3c(c2)nnn3C)cc1CN1C[C@@H](C)Oc2ccccc2S1(=O)=O (stereo partly drawn) [Compound 4, 3-(7-(3-((2-(2,6-Dioxopiperidin-3-yl)-1,3-dioxoisoindolin-4-yl)amino)propoxy)-1-methyl-1H-benzo[d][1,2,3]triazol-5-yl)-3-(4-methyl-3-(((R)-4-methyl-1,1-dioxido-3,4-dihydro-2H-benzo[b][1,4,5]oxathiazepin-2-yl)methyl)phenyl)propanoic acid]
[1]
  IC50: 267 nM
  reduction in KEAP1 binding affinity compared to inhibitor 2: greater than 3 fold
